Bioassay records from PubChem BioAssay.
CYP2C19 activ: human CYP2C19 activators, primary screen, biochemical, luminescence; Cytochrome P450 2C19 (Homo sapiens), P33261; recombinant CYP2C19, luciferin-H EGE luminescence; stronger effect = higher value; 0 = fully inhibited enzyme, 1 = untreated enzyme; activation factor at 5 µM; 96,000 tested, under 10 active; AID 1025, 2008;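 active means activation factor of at least 2 at 5 µM in the primary screen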;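 further: 0 = wells with 2.5 mM tranylcypromine and 1 = vehicle-only wells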
Ecoli WT expand: growth inhibitors of wild-type E. coli, primary screen, strain BW25113, expanded library, OD600; 0.15% of 98,000 active; OD600 absorbance; growth inhibition, % at 100 µM;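 active means growth inhibition above about 50% at one test dose, limit read from the data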;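 further: growth measured after 20 h incubation at 37 °C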
tolC growth inh: growth inhibitors of E. coli tolC mutant, primary screen, strain BW25113 ΔtolC::kan, 384-well. OD615. growth inhibition, % at 10 µM (by protocol). 2.2% of 65,000 active;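 active means growth inhibition at or above a cutoff equal to the mean over every tested compound plus 3 SD, cut at about 60% in these data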;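 further: growth measured after 20 h incubation at 37 °C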
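Assay system: tolC-deleted E. coli BW25113. Medium: kanamycin-containing LB broth (50 µg/mL). Dosing: 10 µM final, single dose. Timing: bacterial growth with compound for 20 h at 37 °C. Detection: A615 absorbance measurement. Read-out basis: growth inhibition in percent.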
CYP2C9 act: human CYP2C9 activators, primary screen, biochemical, luminescence; Cytochrome P450 2C9 (Homo sapiens), P11712; AID 1024, 2008; recombinant CYP2C9, luciferin-H conversion; stronger effect = higher value; factor 1 = untreated enzyme, 0 = blocked; 1.4% of 96,000 active; activation factor at 5 µM;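 active means activation factor of 2 or more for CYP2C9 at a 5 µM dose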;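 further: 0 = sulfaphenazole-blocked wells and 1 = vehicle-only wells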
Target sequence (P11712 whole entry, looked up): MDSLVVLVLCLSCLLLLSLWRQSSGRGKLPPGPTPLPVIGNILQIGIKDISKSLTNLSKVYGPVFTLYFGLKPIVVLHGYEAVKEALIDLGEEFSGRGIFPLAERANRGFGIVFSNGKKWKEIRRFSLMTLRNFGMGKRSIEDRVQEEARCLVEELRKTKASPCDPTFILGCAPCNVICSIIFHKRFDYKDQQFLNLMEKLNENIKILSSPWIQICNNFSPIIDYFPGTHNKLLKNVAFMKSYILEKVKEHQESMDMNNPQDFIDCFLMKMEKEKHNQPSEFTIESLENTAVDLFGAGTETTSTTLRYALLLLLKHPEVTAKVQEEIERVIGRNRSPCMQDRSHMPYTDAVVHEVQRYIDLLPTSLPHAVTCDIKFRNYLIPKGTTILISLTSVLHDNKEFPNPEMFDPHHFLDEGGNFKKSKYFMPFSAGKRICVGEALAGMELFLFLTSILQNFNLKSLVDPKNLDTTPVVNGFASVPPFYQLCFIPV
CYP2C9 inhib: blockers of cytochrome P450 2C9 activity – biochemical, luminescence, ADME assay, primary screen | inhibition, % at 5 µM | 20% of 96,000 active | P11712 | CYP2C9 Supersomes, luciferin-H conversion;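 active means blocking of liver enzyme CYP2C9 beyond about 50% at 5 µM, limit read from the data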
CYP2C19 inh: blockers of cytochrome P450 2C19 activity – biochemical, luminescence, ADME assay, primary screen. AID 778, 2007. CYP2C19 Supersomes, luciferin-H EGE luminescence, 30 min. P33261. 21% of 96,000 active. inhibition, % at 5 µM;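 active means CYP2C19 inhibition above a set limit at 5 µM in the primary screen, cut at about 50% in these data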;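 further: plate controls were negative control wells for no effect and 2.5 mM tranylcypromine positive control for full effect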
* hit, by the source's call; x = no result shown. Most compounds without a hit are left out; they make up all but 29% or so of the library.

SMILES	CYP2C19 activ	Ecoli WT expand	tolC growth inh	CYP2C9 act	CYP2C9 inhib	CYP2C19 inh
COC(=O)c1cc(COC(=O)c2cccnc2SC)oc1C	0.9	6	8	1	0	12
O=C(Nc1ccc(Cl)cc1)N(Cc1nnc2n1CCCCC2)c1ccccc1	1.2	-9	5	1.3	-26	-16
C=CCN(CC=C)C(=S)NC(=O)c1ccc(OC)c(Br)c1	0.3	13	x	0.9	11	74*
COc1ccc(C)cc1NC(=O)C1C2C=CC(C2)C1C(=O)O (stereo not given)	1.1	8	-15	1.1	-11	-9
Cc1cc(NC(=O)CS(=O)(=O)c2cn(Cc3ccccc3Cl)c3ccccc23)no1	0.6	-13	38	0.3	68*	40
c1ccc(-n2nnnc2SCc2cccc3nsnc23)cc1	1	-12	24	0.6	38	-2
CC(C)CCNC(=O)NC(=O)CSc1nnc2ccccn12	0.9	-5	-7	1.2	-16	6
Cc1noc(C)c1CSc1nc2ccccc2c(=O)n1-c1ccc(F)cc1F	0.6	-15	55	0.1	94*	39
O=C(Oc1ccc2c(c1)C(=O)c1ccccc1CO2)c1ccccc1	0.8	-4	x	0.3	73*	17
Cc1onc(-c2c(F)cccc2Cl)c1C(=O)NC1=NCCS1	0.5	3	0	0.3	67*	54*
CCc1ccc(NCCC(=O)c2ccc(Br)cc2)cc1	0.1	-5	x	0.5	50*	86*
COc1ccc(N(CC(=O)NCCSC2CCCCC2)S(C)(=O)=O)c(OC)c1	0.8	6	x	1.9	-91	22
Cc1cc(C)c2nc(SC(C)C#N)cc(C)c2c1 (stereo not given)	1	-1	x	1.2	-19	-4
Cc1cc2ccc(C)c(C)c2nc1SCC(=O)c1cccs1	1.1	-20	x	0.7	30	-9
CCOC(=O)C1=C(C)N(c2nonc2NC(C)=O)C(N)=C(C#N)C1c1ccccc1F (stereo not given)	0.3	-6	14	0.3	73*	73*
CCOC(=O)N1CCC(NC(=O)c2cn(-c3ccc(OC)cc3)c(=O)c3ccccc23)CC1	0.1	-1	2	0.1	90*	91*
O=C1c2ccccc2C(Nc2ccc3nc(-c4cccnc4)[nH]c3c2)N1Cc1ccco1 (stereo not given)	0.7	3	16	0.1	93*	26
O=C(COC(=O)CCC(=O)c1cccs1)Nc1cccc(S(=O)(=O)N2CCOCC2)c1	0.4	4	x	0.7	30	64*
COC(=O)C1=C(C)OC(N)=C(C#N)C1c1ccc(OC)c(CSc2ccccn2)c1 (stereo not given)	0.2	5	x	0.1	89*	79*
O=C(c1cccc(S(=O)(=O)N2CCCCC2)c1)N1CCOCC1	1	-3	-11	0.9	5	2
CC(=O)N1CCc2cc(NC(=O)c3ccc(C)cc3)ccc21	1.1	-2	3	1.1	-15	-7
O=C(Nc1nc(-c2ccccc2)cs1)c1cccc(S(=O)(=O)N2CCN(Cc3ccccc3)CC2)c1	0.5	-8	x	0.1	90*	53*
N#C/C(Cn1c[n+](NC(=O)Nc2ccccc2)cn1)=N/O	0.8	0	-15	0.8	19	18
COc1cccc(CNC(=O)C2CCN(c3cnccn3)CC2)c1	x	x	-15	x	x	x
COCCCn1c(N)c(-c2nc3ccccc3n2C)c2nc3ccccc3nc21	0.3	5	x	0.3	66*	70*
SMILES	CYP2C19 activ	Ecoli WT expand	tolC growth inh	CYP2C9 act	CYP2C9 inhib	CYP2C19 inh
Cc1csc(-c2cnn(-c3ccccc3)c2NC(=O)c2ccccc2)n1	1.1	-8	7	1	4	-12
CCN(CC)C(=O)CSc1ncnc2c(-c3cccs3)nsc12	0.7	-9	19	0.6	45	30
CC(C)(C)OC(=O)N1CCN(c2ccc(CNC(=O)c3ccc(Cl)cc3)cc2)CC1	0.6	-1	x	0.5	48	38
COc1ccc(N(CC(=O)Nc2ccc(OC)c(Cl)c2)S(=O)(=O)c2c(C)noc2C)cc1	1	-3	7	1	0	3
COc1cc(CNCCSc2nnnn2C)cc(OC)c1OC	0.4	1	x	1	4	57*
C=CCNC(=O)C1CC(=O)N(c2ccc(C)cc2)C1 (stereo not given)	0.7	-1	-12	1	-2	33
Cc1nc2ncnn2c(N2CCCC(C(=O)Nc3ccc4c(c3)CCC4)C2)c1C (stereo not given)	0.5	5	18	0.3	66*	48
CC(=O)Nc1cc(-c2nn(CC(=O)N3CCCCC3)c(=O)c3ccccc23)ccc1N1CCOCC1	1	-1	-4	0.9	12	-3
c1ccc(-c2nnc(-c3ccccn3)nn2)nc1	x	x	-11	x	x	x
O=C(O)COc1ccc2c(-c3ccccc3)cc(=O)oc2c1	1	x	1	1.1	-8	5
Cc1c(Cl)cccc1Nc1nc(N)nc(CSc2ncccn2)n1	0.5	-7	15	0.3	67*	52*
CCC(C)c1ccc(Nc2ncccc2C#N)cc1 (stereo not given)	0.9	2	x	0.8	24	8
CCNc1sc(C(=O)c2cccs2)c(N)c1-c1nc2ccccc2s1	0.5	-13	9	0.1	90*	53*
O=C(CCN(CCO)Cc1ccccc1)Nc1ccc(Br)cc1	0.3	24	8	0.4	63*	69*
COC(=O)C1=C(N)OC2=C(C(=O)CC(C)(C)C2)C1c1cccnc1 (stereo not given)	0.8	-6	-4	0.9	9	18
Cc1cc(NC(=O)COc2nnc(-c3ccccc3)c3ccccc23)no1	0.5	2	21	0.4	63*	52*
CCCOc1ccc(NC(=O)CC2C(=O)N(CC)C(=S)N2Cc2cccs2)cc1 (stereo not given)	0.2	-5	x	0.5	52*	82*
CC(=O)N1CCc2cc(C(=O)CN3CCC(C)CC3)ccc21	0.9	6	-3	0.8	18	7
CCOC(=O)C1CCN(Cc2ccc(F)c(F)c2)CC1	0.9	7	x	1.1	-10	14
Cc1onc(-c2ccccc2Cl)c1C(=O)NCc1ccco1	0.5	-3	-12	0.7	31	51*
O=C(c1ccco1)N1CCN(C(=O)c2oc(=O)c3ccccc3c2-c2ccccc2)CC1	0.5	-4	6	0.4	60*	49
CC(=O)Nc1ccc(OCC=C(Cl)Cl)cc1	0.8	12	-2	0.8	18	24
O=C(CSc1nnc(-c2ccco2)n1Cc1ccccc1)NC(=O)NCc1ccccc1	0.4	-8	2	0.7	30	62*
C/C(=N\NC(=O)c1csc2ccccc12)c1ccc(O)cc1	0.2	6	x	2.8*	-175	84*
C=C(C)n1c(=O)[nH]c2ccccc21	1.2	-3	-29	1.1	-15	-19
